Experimental findings from ChEMBL document CHEMBL1142613, “Characterization of the major metabolite of sampangine in rats” (J Nat Prod, 2000) are described below.

Converted amounts (≈) assume the structure as drawn. The source made the active and inactive calls. No cut-off for these calls is given here. Bounds are passed on as bounds.

One experiment deals with Staphylococcus aureus. Nature of the experiment: Antibacterial activity against Staphylococcus aureus ATCC 6538. The format is functional, organism-based. Put shortly:
(§1)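 Colorimetric oxidation-reduction broth assay, with Alamar blue dye added as an indicator of the organism's metabolic activity; result expressed as MIC in µg/mL; streptomycin served as positive control.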

The test system of experiment [1] is Candida albicans. As to the kind of experiment: Antifungal activity against Candida albicans NIH B311 after 24 hrs by twofold serial dilution method. It counts as functional. The method in brief:
(§2)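 Two-fold serial broth macrodilution. C. albicans was grown in yeast nitrogen broth and incubated 24 h; C. neoformans in Mycophil broth, 48 h; both at 37 °C. MIC taken as the lowest concentration visually inhibiting growth. Footnote notes one test sample was run in Eugon by a microplate method.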

For experiment [2], the system named is Cryptococcus neoformans. As to the kind of experiment: Antifungal activity against Cryptococcus neoformans ATCC 52657 at 100 ug/mL after 48 hrs by bioautography. It counts as functional. The settings on record: ATCC 52657, 48 h, read-out: IZ. Put shortly:
(§3)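 Bioautography at a test concentration of 100 µg/mL; activity recorded as zone of inhibition in mm. Media were yeast nitrogen broth for C. albicans and Mycophil broth for C. neoformans.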

For the next experiment, the system named is Escherichia coli. As to the kind of experiment: Antibacterial activity against Escherichia coli ATCC 10536. It counts as functional, organism-based. The method in brief: as §1
Another experiment concerns Pseudomonas aeruginosa. Nature of the experiment: Antibacterial activity against Pseudomonas aeruginosa ATCC 15442. It counts as functional, organism-based. The method in brief: as §1
The test system of experiment [3] is Cryptococcus neoformans. Nature of the experiment: Antifungal activity against Cryptococcus neoformans ATCC 52657 at 100 ug/mL after 48 hrs by agar well diffusion method. It counts as functional. The settings on record: ATCC 52657, 48 h, read-out: IZ. The method in brief:
(§4)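 Agar well diffusion at a test concentration of 100 µg/mL; activity read as zone of inhibition diameter in mm. C. albicans was grown in yeast nitrogen broth, C. neoformans in Mycophil broth.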

For experiment [4], the system named is Candida albicans. As to the kind of experiment: Antifungal activity against Candida albicans NIH B311 at 100 ug/mL after 24 hrs by agar well diffusion method. It counts as functional. The settings on record: read-out: IZ. The method in brief:
as §4

The test system of experiment [5] is Cryptococcus neoformans. Nature of the experiment: Antifungal activity against Cryptococcus neoformans ATCC 52657 after 48 hrs by twofold serial dilution method. The settings on record: ATCC 52657, 48 h. It counts as functional. The method in brief: as §2
A further experiment concerns Bacillus subtilis. As to the kind of experiment: Antibacterial activity against Bacillus subtilis ATCC 6333. It counts as functional, organism-based. The method in brief: as §1
Experiment [6] concerns Candida albicans. As to the kind of experiment: Antifungal activity against Candida albicans NIH B311 at 100 ug/mL after 24 hrs by bioautography. The format is functional. The settings on record: read-out: IZ. Put shortly:
as §3

Take `O=C(O)[C@H]1O[C@@H](Oc2c3c4c(ccnc4c4ccccc24)C=CN3)[C@H](O)[C@@H](O)[C@@H]1O`: the outcome in the experiment on Staphylococcus aureus, in the experiment with Escherichia coli, with Pseudomonas aeruginosa and in the experiment on Bacillus subtilis was inactive. In addition, the MIC against Candida albicans [1] and against Cryptococcus neoformans [5] was above 25 µg/mL throughout. Besides, the zone of inhibition at 100 µg/mL came to 35 mm in the experiment with Cryptococcus neoformans [2], 26 mm in the experiment with Cryptococcus neoformans [3] and 6 mm in the experiment with Candida albicans [4].

As for `O=C1c2ccccc2-c2nccc3ccnc1c23` [SAMPANGINE], the MIC in the experiment on Candida albicans [1] worked out at 3.12 µg/mL (≈ 13.4 µM); in the experiment with Cryptococcus neoformans [5], 0.2 µg/mL (≈ 0.861 µM). Besides, the zone of inhibition at 100 µg/mL with Cryptococcus neoformans [2] was 35 mm; in the experiment on Candida albicans [6] it was 10 mm; in the experiment on Cryptococcus neoformans [3], 35 mm; in the experiment on Candida albicans [4] it was 10 mm.
